Legend:
Plasmodium falciparum [1] = assay: Resistance index, ratio of IC50 for chloroquine-resistant asexual erythrocytic stage of Plasmodium falciparum Dd2 to IC50 for chloroquine-sensitive asexual erythrocytic stage of Plasmodium falciparum NF54; assay type: functional
Plasmodium falciparum [2] = assay: Antiplasmodial activity against chloroquine-resistant asexual erythrocytic stage of Plasmodium falciparum Dd2 assessed as parasite growth inhibition by parasite lactate dehydrogenase assay; assay type: functional, organism-based
In short: (§1)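 Asexual erythrocytic cultures were maintained continuously by a modified Trager–Jensen method. Samples came from 20 mg/mL DMSO stocks and were serially diluted 2-fold in complete medium over 10 concentrations, from 100 µg/mL down to 0.20 µg/mL; some started at 1000 µg/mL. Reference drugs started at 100 ng/mL. Read-out was modified pLDH. IC50 came from full dose-response curves, run in triplicate on two occasions.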

Plasmodium falciparum [3] = assay: Antiplasmodial activity against chloroquine-sensitive asexual erythrocytic stage of Plasmodium falciparum NF54 assessed as parasite growth inhibition by parasite lactate dehydrogenase assay; assay type: functional, organism-based; in short: as §1
Plasmodium falciparum [4] = assay: Potency index, ratio of chloroquine IC50 to compound IC50 for chloroquine-resistant asexual erythrocytic stage of Plasmodium falciparum Dd2

| SMILES | Ratio IC50 (Plasmodium falciparum [1]) | IC50 (Plasmodium falciparum [2]) [nM] | IC50 (Plasmodium falciparum [3]) [nM] | Ratio IC50 (Plasmodium falciparum [4]) |
| --- | --- | --- | --- | --- |
| Clc1ccc2c(NCc3cn(CCN4CCOCC4)nn3)ccnc2c1 | 1.4 | 1300 | 1760 | – |
| Clc1ccc2c(NCc3cn(CCN4CCCC4)nn3)ccnc2c1 | 4.3 | 69.3 | 16.2 | 3 |
| Clc1ccc2c(NCc3cn(CCCN4CCOCC4)nn3)ccnc2c1 | 3.3 | 77.7 | 261 | – |
| Clc1ccc2c(NCc3cn(CCCN4CCCC4)nn3)ccnc2c1 | 8.1 | 18.4 | 149 | – |
| Clc1ccc2c(NCc3cn(CCCN4CCCCC4)nn3)ccnc2c1 | 14 | 8.9 | 123 | – |
| CCN(CC)CCn1cc(CNc2ccnc3cc(Cl)ccc23)nn1 | 5.5 | 53.5 | 9.8 | 3 |
| CN(CCCn1cc(CNc2ccnc3cc(Cl)ccc23)nn1)c1ccccc1 | 1.8 | 165 | 305 | – |
| CN(CCn1cc(CNc2ccnc3cc(Cl)ccc23)nn1)Cc1ccccc1 | 1.4 | 151 | 216 | – |
| CN(CCCn1cc(CNc2ccnc3cc(Cl)ccc23)nn1)Cc1ccccc1 | 3.4 | 50.8 | 15 | 3 |
| C[C@H]1[C@H](OC(=O)CCC(=O)O)O[C@@H]2O[C@@]3(C)CC[C@H]4[C@H](C)CC[C@@H]1[C@@]24OO3 [ARTESUNATE] | 4.6 | 24.2 | < 5.2 | – |
| Clc1ccc2c(NCc3cn(CCN4CCCCC4)nn3)ccnc2c1 | 5.1 | 51.6 | 10.2 | 3 |
| CN(CCn1cc(CNc2ccnc3cc(Cl)ccc23)nn1)c1ccccc1 | 1.3 | 380 | 492 | – |
| CCN(CC)CCCn1cc(CNc2ccnc3cc(Cl)ccc23)nn1 | 2.7 | 1980 | 5330 | – |
| Clc1ccc2c(NCc3cn(CCCN(Cc4ccccc4)Cc4ccccc4)nn3)ccnc2c1 | 20 | 114 | 2240 | – |
| Clc1ccc2c(NCc3cn(CCCN4c5ccccc5CCc5ccccc54)nn3)ccnc2c1 | 1.2 | 74.1 | 64.3 | 3 |
| Clc1ccc2c(NCc3cn(CCN(Cc4ccccc4)Cc4ccccc4)nn3)ccnc2c1 | 0.6 | 78.6 | 140 | 3 |

Reference: ChEMBL document CHEMBL3596109, “In vitro antiplasmodial activity of triazole-linked chloroquinoline derivatives synthesized from 7-chloro-N-(prop-2-yn-1-yl)quinolin-4-amine” (Bioorg Med Chem, 2015)
